Test system: MT4
Assay: Logarithm of cytotoxic concentration that causes half of the cells to die in mock-infected MT-4 cell cultures
Format: functional, Homo sapiens
Conditions: not given
Method in brief: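 Mock-infected MT-4 cell cultures exposed to compound; viability read spectrophotometrically as mitochondrial dehydrogenase reduction of yellow MTT to blue formazan in metabolically active cells. CC50 taken as the concentration killing half the cells, run alongside HIV-infected cultures.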
Work on `CC(NCCc1cccs1)c1cc(C#N)ccc1O` (centres undefined) yielded a pCC50 of under 4.
In the case of `O=C1NCCCC1C(=O)NNC(=S)Nc1cc(Cl)cc(Cl)c1` (centres undefined), the pCC50 is reported as 4.3.
`COC(C/N=C(\S)Nc1c(Br)cc(Cl)cc1Br)OC` gave a pCC50 of under 4.
Work on `CSc1cccnc1C(=O)NCc1ccc(N)cc1` yielded a pCC50 of under 4.
Work on `N#Cc1ccc(O)c(NC(=O)Nc2cccc(F)c2)c1` yielded a pCC50 of under 4.
Molecule `COc1cccc(CC/N=C(\S)Nc2ccc(C#N)cc2)c1` has a pCC50 of 4.3.
Work on `NC(=O)N/N=C\c1cc(Cl)ccc1Nc1cccc(Cl)c1` yielded a pCC50 of under 4.
In the case of `CC(Nc1ncccc1C(N)=O)c1cccc(Cl)c1` (centres undefined), the pCC50 is reported as under 4.
In the case of `CCCc1cc(O)nc(SCC(C)(C)c2ccccc2)n1`, the pCC50 is reported as under 4.3.
`S=C(NCc1ccc(Cl)c(Cl)c1)Nc1cccnc1` showed a pCC50 of 4.4.
For `CC(C)n1c(O)nnc1Sc1cccc(C(F)(F)F)c1`, the pCC50 was under 4.
In the case of `CC(C)(C)c1nc(COc2ccc(C(N)=O)c(O)c2)no1`, the pCC50 is reported as under 4.
Molecule `O=C(N/N=C(\S)Nc1cc(Cl)cc(Cl)c1)c1ccccc1F` has a pCC50 of 5.1.
Molecule `O=C(Cc1ccc(I)cc1)Nc1ncccc1O` has a pCC50 of under 4.
With `NC(=O)N/N=C\c1ccccc1NCc1ccccn1` the pCC50 was under 4.
Molecule `Oc1cc(O)cc(CNc2cc(Cl)c(Cl)c(Cl)c2)c1` has a pCC50 of 4.3.
Molecule `O=C(Nc1cccnc1)Nc1nc(Cl)ccc1Cl` has a pCC50 of under 4.

Test system: not listed separately
Assay: Logarithm of inhibitory concentration against HIV-induced cytopathogenicity in MT-4 cell cultures
Format: functional, cell-based
Conditions: Human immunodeficiency virus 1, MT4
Method in brief: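 Protection of MT-4 cell cultures against HIV-induced cytopathogenicity. Reduction of yellow MTT to blue formazan by mitochondrial dehydrogenases of metabolically active cells is read spectrophotometrically in HIV- and mock-infected cultures. IC50 is the concentration giving 50% protection against HIV-induced cytopathogenicity. CC50 is the concentration killing half the cells in mock-infected cultures.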
In the case of `CC(NCCc1cccs1)c1cc(C#N)ccc1O` (centres undefined), the IC50 is reported as over 100 µM.
`O=C1NCCCC1C(=O)NNC(=S)Nc1cc(Cl)cc(Cl)c1` (centres undefined) gave an IC50 of over 50.1 µM.
For `COC(C/N=C(\S)Nc1c(Br)cc(Cl)cc1Br)OC`, the IC50 was 25.1 µM.
In the case of `CSc1cccnc1C(=O)NCc1ccc(N)cc1`, the IC50 is reported as 39.8 µM.
Work on `N#Cc1ccc(O)c(NC(=O)Nc2cccc(F)c2)c1` yielded an IC50 of over 100 µM.
For `COc1cccc(CC/N=C(\S)Nc2ccc(C#N)cc2)c1`, the IC50 was 1.58 µM.
Work on `NC(=O)N/N=C\c1cc(Cl)ccc1Nc1cccc(Cl)c1` yielded an IC50 of 2.51 µM.
Work on `CC(Nc1ncccc1C(N)=O)c1cccc(Cl)c1` (centres undefined) yielded an IC50 of 12.6 µM.
Molecule `CCCc1cc(O)nc(SCC(C)(C)c2ccccc2)n1` has an IC50 of 15.8 µM.
Work on `S=C(NCc1ccc(Cl)c(Cl)c1)Nc1cccnc1` yielded an IC50 of over 39.8 µM.
In the case of `CC(C)n1c(O)nnc1Sc1cccc(C(F)(F)F)c1`, the IC50 is reported as 79.4 µM.
Work on `CC(C)(C)c1nc(COc2ccc(C(N)=O)c(O)c2)no1` yielded an IC50 of over 100 µM.
`O=C(N/N=C(\S)Nc1cc(Cl)cc(Cl)c1)c1ccccc1F` showed an IC50 of over 7.94 µM.
Molecule `O=C(Cc1ccc(I)cc1)Nc1ncccc1O` has an IC50 of over 100 µM.
For `NC(=O)N/N=C\c1ccccc1NCc1ccccn1`, the IC50 was 6.31 µM.
In the case of `Oc1cc(O)cc(CNc2cc(Cl)c(Cl)c(Cl)c2)c1`, the IC50 is reported as over 50.1 µM.
`O=C(Nc1cccnc1)Nc1nc(Cl)ccc1Cl` showed an IC50 of 31.6 µM.

— ChEMBL document CHEMBL1145815, “SYNOPSIS: SYNthesize and OPtimize System in Silico” (J Med Chem, 2003)
